Entries after “also recorded” stand apart in the source; their conditions may differ.
Tests used:
[1] = system: S. aureus; assay: Antibacterial assay in the presence of Ca2+; type: cell-based, Staphylococcus aureus; conditions: 1 wt% hydrogel, 0, 0.1, 1, 10 and 20 mM Ca2+, 37°C, CFU count, n=3
[2] = Oscillatory rheology of hydrogels; type: physicochemical; conditions: 1 wt% gel, 0.2% strain
How it was run: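 A 2 wt% peptide solution in chilled water was mixed with an equal volume of BTP (100 mM, 300 mM NaCl, pH 7.4). It was loaded on a 25 mm parallel plate at 5°C with a 0.5 mm gap, then ramped to 37°C over 100 s. G′ and G″ were followed by a 1 h time sweep at 6 rad/s and 0.2% strain. For recovery, 1000% strain was applied for 30 s at 6 rad/s, followed by a second 1 h sweep.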

[3] = system: human red blood cells (hRBCs); type: cell-based
[4] = system: E. coli (ATCC 25922); assay: Antibacterial assay on hydrogel surfaces; type: cell-based, Escherichia coli; conditions: 0.5, 1, 1.5 and 2 wt% hydrogels, 10^5 CFU/dm^2, 24 h, 37°C, n=3
How it was run: (§1)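 Gels (0.5–2 wt%) formed in wells by mixing peptide stocks in sterile water 1:1 with BTP buffer (100 mM, 300 mM NaCl, pH 7.4). They were held 3 h at 37°C, then equilibrated overnight under BTP (50 mM, 150 mM NaCl, pH 7.4), and the buffer was removed. Bacteria were grown overnight on blood agar, applied at 10^4 CFU/mL in TSB, and incubated 24 h at 37°C, with bare plastic as control. After a TSB wash, OD625 of the overlying solution was corrected for dilution and scattering. % non-viable = [1 − OD surface/OD control]×100; triplicate.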

[5] = system: P. aeruginosa; type: cell-based
[6] = system: S. aureus (ATCC 25923); assay: Antibacterial assay on hydrogel surfaces; type: cell-based, Staphylococcus aureus; conditions: 0.5, 1, 1.5 and 2 wt% hydrogels, 10^5 CFU/dm^2, 24 h, 37°C, n=3
How it was run: as §1

[7] = system: E. coli; assay: Atomic force microscopy imaging of bacteria on gel; type: cell-based, Escherichia coli; conditions: 2 wt% hydrogel, 2 h incubation, 37°C
[8] = system: E. coli; assay: Antibacterial assay in the presence of Ca2+; type: cell-based, Escherichia coli; conditions: 1 wt% hydrogel, 0, 0.1, 1, 10 and 20 mM Ca2+, 37°C, CFU count, n=3
[9] = system: P. aeruginosa (ATCC 27853); assay: Antibacterial assay on hydrogel surfaces; type: cell-based, Pseudomonas aeruginosa; conditions: 10^5 CFU/dm^2, 24 h, 37°C, n=3
How it was run: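 Peptide stocks in sterile water were mixed 1:1 with BTP (100 mM, 300 mM NaCl, pH 7.4) to gel, held 3 h at 37°C, then equilibrated overnight under BTP (50 mM, 150 mM NaCl, pH 7.4), which was then removed. Blood-agar-grown bacteria (18-20 h) at 10⁴ CFU/mL in TSB were applied to the gel surface for 24 h at 37°C. OD625 was compared with bare polystyrene: % non-viable = [1 − OD surface/OD control]×100.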

[10] = CD spectroscopy of folding and self-assembly; type: physicochemical
How it was run: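 Peptides were measured at 1 wt% in chilled water, or as chilled 2 wt% aqueous stock mixed 1:1 with BTP stock (100 mM, 300 mM NaCl, pH 7.4) and left to gel in the cell. Scans ran 200–260 nm at 37°C in a 0.1 mm quartz cell. Mean residue ellipticity was [θ] = (θobs/10lc)/r.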

Row | Substance | antibacterial activity (percent non-viable bacteria) in the presence of Ca2+ [1] | storage modulus (G') ([2]; 50 mM BTP, 150 mM NaCl, pH 7.4, 37°C, after 1 h, 6 rad/s) | recovery of initial mechanical rigidity after shear-thinning ([2]; 37°C, 1000% strain for 30 s, then 1 h at 6 rad/s) | hemolytic activity [3] | antibacterial activity of hydrogel surface against E. coli, in words [4] | live-dead result at the gel surface (cytostatic or cytotoxic) [5] | live-dead result at the gel surface, short incubation, compared with 24 h ([5]; 2 wt% hydrogel, 2 h incubation) | antibacterial activity of hydrogel surface against S. aureus, in words [6] | morphology of E. coli on gel surface by AFM [7] | antibacterial activity (percent non-viable bacteria) in the presence of Ca2+ [8] | antibacterial activity of hydrogel surface against P. aeruginosa, in words ([9]; 0.5 wt% hydrogel) | antibacterial activity of hydrogel surface against P. aeruginosa, in words ([9]; 1.5 wt% hydrogel) | antibacterial activity of hydrogel surface against P. aeruginosa, in words ([9]; 2 wt% hydrogel) | folding/assembly state by CD ([10]; 1 wt% peptide in BTP buffer with NaCl, pH 7.4, 37°C) | folding/assembly state by CD ([10]; 1 wt% peptide in water, 37°C) | hemolytic activity as a function of wt% [3]
1 | VKVRVRVRV^DPPTRVRVRVKV [PEP6R] | progressively attenuated with increasing concentrations of Ca^2+ | increase in mechanical rigidty | about 90% | low hemolytic activity | inhibit E. coli and S. aureus proliferation at all weight percentages; also recorded: quantitatively kills E. coli at all weight percents tested | cytotoxic | identical | inhibit E. coli and S. aureus proliferation at all weight percentages | membrane surface has collapsed and appears highly punctated | progressively attenuated with increasing concentrations of Ca^2+ | only marginally active | extremely potent | extremely potent |  |  | 
2 | VRVRVRVRV^DPPTRVRVRVRV-NH2 [PEP8R] |  |  |  | about 25% | capable of inhibiting both E. coli and S. aureus proliferation, irrespective of the peptide weight percentage used |  |  | capable of inhibiting both E. coli and S. aureus proliferation, irrespective of the peptide weight percentage used |  |  |  |  |  | folded and assembled into β-sheet structures | unfolded peptide | decreases in a concentration dependent manner
